FID counter = displaces DNA intercalator in HCV helicase counter-screen. DNA fluorescent intercalator displacement, fluorescence. inhibition, % at 7.9 µM. hit rate 0.17% among 290,000; in the data active = inhibition above about 37%;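 note: 0% = vehicle and 100% = reference compound; higher means more ethidium bromide displaced from hairpin DNA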
GRK2 inh = human GRK2 inhibition via aptamer displacement | P25098 | bead flow cytometry, FAM-aptamer displacement from GRK2 | inhibition of aptamer binding, % at 10 µM | hit rate 0.59% among 330,000;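 active = inhibition of aptamer binding above 40%, roughly 3 SD of noise, on plates passing a quality check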;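 note: median bead fluorescence of bound FAM aptamer so fluorescent compounds give negative values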
GPR7 antagonist = antagonists of human GPR7 (neuropeptides B/W receptor 1); GPR7-expressing cells, fluorescence antagonist assay; inhibition, % at 4.4 µM; hit rate 1.1% among 290,000; AID 1861; in the data active = inhibition above about 16%, passing the limit was not always enough;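 note: cells stimulated with the agonist NPW; 0% = agonist with vehicle and 100% = vehicle without agonist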
Target sequence (P48145 whole entry, looked up): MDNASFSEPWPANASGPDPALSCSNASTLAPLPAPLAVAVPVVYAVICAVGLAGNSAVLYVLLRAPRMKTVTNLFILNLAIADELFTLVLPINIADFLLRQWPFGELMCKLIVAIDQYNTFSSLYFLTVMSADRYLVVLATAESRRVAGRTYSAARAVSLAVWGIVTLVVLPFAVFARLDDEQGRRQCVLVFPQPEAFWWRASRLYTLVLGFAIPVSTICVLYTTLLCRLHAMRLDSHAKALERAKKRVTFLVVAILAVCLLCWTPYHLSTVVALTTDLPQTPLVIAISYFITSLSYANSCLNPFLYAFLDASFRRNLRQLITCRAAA
core dimer inh = blocks dimerization of HCV core protein; TR-FRET GST/Flag-core106 dimerization, 1536-well; inhibition, % at 5 µM; hit rate 0.33% among 300,000;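 active = inhibition above the mean of all tested compounds plus 3 SD, set per screening campaign, cut at about 45% in these data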
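assay system = GST-tagged and Flag-tagged HCV core protein residues 1-106 | controls = unlabelled core106 and no-GST-core106 wells | incubation = compound-protein-antibody incubation 4 h at 22.5 °C | probe or stimulus = Eu donor and XL665 acceptor anti-tag antibodies | read-out = % inhibition based on acceptor/donor emission ratio | signal = TR-FRET 671 and 617 nm emission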
NS3 helicase inh = inhibitors of Hepatitis C virus NS3 helicase. AID 1800. hit rate 0.56% among 290,000. NS3 helicase DNA unwinding, Cy5 molecular beacon fluorescence. inhibition, % at 10.9 µM;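 active = inhibition above the mean of all tested compounds plus 3 SD, set per campaign, cut at about 35% in these data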;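 note: 0% = DMSO wells and 100% = thioflavine S control wells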
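Compound dosing – single dose, 10.9 µM nominal final, DMSO 0.8% final · System – NS3 helicase fragment of HCV · Buffer or medium – MOPS pH 6.5, MgCl2, DTT, Tween20, BSA · Signal – Cy5 beacon fluorescence read at start and 1 h · Also added – annealed dual-labelled DNA beacon duplex, ATP-started · Schedule – 1 h at 25 °C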
DAGLB inh = blocks human DAGLB lipase activity | HEK293T DAGLB membrane lysate, EnzChek fluorogenic substrate | inhibition, % at 5.17 µM | hit rate 0.059% among 340,000 | AID 504411; in the data active = inhibition above about 34%;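 note: 0% = enzyme with vehicle and 100% = wells lacking enzyme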
GRK2 inh confirm = confirmation of human GRK2 inhibitors displacing RNA aptamer; shares compounds with GRK2 inh; bead-bound GRK2, FAM-aptamer displacement, flow cytometry; aptamer displacement, % at 10 µM; hit rate 4% among 2,000; AID 504451;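 active = aptamer displacement above 40%, near three times the noise of non-fluorescent compounds, on plates passing quality checks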;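 note: negative values mostly reflect intrinsic compound fluorescence rather than true enhancement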
Aptamer quench = quenches fluorescent RNA aptamer, GRK2 hit artifact | shares compounds with GRK2 inh | Fluorescent RNA aptamer beads, quenching, flow cytometry; hits give high values | fluorescence change (kMESF span), kMESF (concentration not given with the values) | 110 tested, under 10 active | AID 504521;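 active = compounds whose bead fluorescence drops by more than 37 kMESF across the dose range, marking them as dye quenchers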
FAM quench CP1 = quenches fluorescent RNA aptamer, GRK2 hit artifact | shares compounds with GRK2 inh | Carboxyfluorescein RNA aptamer on beads, flow cytometry quenching; hits give low values | fluorescence response (% of DMSO), % at 10 µM | 2,000 tested, under 10 active;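 active = compounds that quench the bead-bound fluorescent RNA probe, cutting fluorescence to under half of the solvent control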;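 note: counterscreen run without GRK2 so only probe quenching by compound is measured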
GRK2 confirm 2 = confirmation of human GRK2 inhibitors binding RNA aptamer site; shares compounds with GRK2 inh; bead-bound GRK2, FAM-aptamer displacement, flow cytometry; inhibition of aptamer binding, % at 10 µM; 360 tested, under 10 active; AID 504782;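 active = inhibition of aptamer binding above 40%, about triple the noise seen with nonglowing compounds, on plates passing quality control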;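 note: negative values mostly come from compounds that fluoresce themselves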
FAM quench SP = quenches fluorescent RNA aptamer, GRK2 hit artifact; carboxyfluorescein RNA aptamer beads, flow cytometry quenching; hits give low values; shares compounds with GRK2 inh; 360 tested, under 10 active; fluorescence response vs DMSO, % at 10 µM;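 active = response vs DMSO under 50%, meaning signal dropped by over half, treated as fluorescence quencher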;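 note: labelled aptamer on streptavidin beads without GRK2 as a quench counter-screen; 100% = bead fluorescence of DMSO wells and lower means quenching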
* = called active by the depositor; x = no result shown. Rows were chosen to be rich in hits. Some 2.2% of all compounds tested hit in one or more screens of this group.

SMILES	FID counter	GRK2 inh	GPR7 antagonist	core dimer inh	NS3 helicase inh	DAGLB inh	GRK2 inh confirm	FAM quench CP1	others
C/C(Cc1ccccc1)=N\NC(=O)CNC(=O)c1ccc(Br)cc1	-6	78*	0	5	3	1	-13	89
COCCNC(=O)c1ccc(CS(=O)(=O)c2ccccc2OC)o1	-4	50*	4	-8	17	-1	-1	95
O=C(O)C(c1ccccc1)N1C(=O)/C(=C\c2ccc(-c3ccc(Br)cc3)o2)SC1=S (centres undefined)	14	x	-2	x	7	1	x	x
Cc1cccc(NC(=O)c2nc[nH]c2C(=O)N[C@@H](Cc2ccccc2)C(=O)OCc2ccccc2)c1	x	51*	x	-1	x	-7	-2	103	GRK2 confirm 2=-17;FAM quench SP=92
Cc1ccc(C)c(NC(=S)NC(=O)c2cncc(Br)c2)c1	x	79*	x	7	x	x	-2	96
CCCNC(=O)C1CCN(S(=O)(=O)c2c(C)noc2/C=C\c2ccc(OC)cc2)CC1	-5	0	-2	-3	-5	-2	x	x
CSCCC(NC(=O)c1ccc(Br)cc1)C(=O)O (centres undefined)	4	0	-2	-11	7	-1	x	x
CN=C(C)/C(C(=O)OC)=C(/O)c1c(F)cccc1F	-3	0	-12	-9	-3	2	x	x
O=C(Nc1ccncc1)c1ccc(Cl)c(S(=O)(=O)N2CCc3ccccc32)c1	x	0	x	5	x	2	x	x
CC1Sc2ccc(S(=O)(=O)CCC(=O)NCc3ccccc3)cc2NC1=O (centres undefined)	-28	35	2	2	3	2	x	x	GRK2 confirm 2=-12;FAM quench SP=101
Cc1ccccc1NC(=O)CN1C(=O)N/C(=C\c2ccc(N3CCOCC3)c(F)c2)C1=O	10	1	-11	-3	-12	4	-1	98
O=C(N/N=C/c1ccc([N+](=O)[O-])o1)C1CC1	-2	83*	3	1	2	3	23	99
CCCc1cc(=O)n2nc(N3CCC(C(=O)Nc4cccc(C(C)=O)c4)CC3)sc2n1	-42	2	1	-7	1	0	x	x
CCN1CCN(c2oc(COc3ccc(Cl)cc3)nc2C#N)CC1	-2	2	0	5	-13	2	x	x
Cc1cccc(C)c1NC(=S)NNc1ncc(C(F)(F)F)cc1Cl	-7	48*	-7	0	1	-1	-1	99
COc1ccc(CCNCC(O)c2ccccc2)cc1 (centres undefined)	7	3	4	-3	-7	3	x	x
CCC(C)Nc1nc2c(c(=O)[nH]c(=O)n2C)n1CCC(C)C (centres undefined)	-22	52*	-11	-5	-4	4	0	101
CC1CCN(S(=O)(=O)c2ccc(C(=O)OC(C)C(=O)NC3CCCCC3C)cc2)CC1 (centres undefined)	-17	0	-5	0	-9	1	-23	98
O=C(O)c1cccc2c1-c1ccc(Cl)cc1C2=O	x	x	x	x	x	1	x	x
CC(O)c1cccc(NC(=O)C2CCCCC2)c1 (centres undefined)	-2	53*	-8	-8	-4	4	0	102
CC(=O)N1CCC(C(=O)NCCOc2cccc(C)c2)CC1	-6	65*	-8	-5	-3	-3	-2	99
COc1ccc(-n2c(NC(=O)c3ccco3)c(C#N)c3nc4ccccc4nc32)cc1	-10	1	-2	30	7	2	x	x
COc1cccc(Oc2nnnn2-c2ccccc2)c1	-9	8	9	1	-3	-2	x	x
O=C(NC(=S)Nc1cc([N+](=O)[O-])ccc1O)C1CC1	-8	1	13	-8	9	3	x	x
CN1CCN(S(=O)(=O)c2ccc(NC(=O)C(C)(C)C)cc2)CC1	-3	81*	-4	-7	-2	1	-4	98
SMILES	FID counter	GRK2 inh	GPR7 antagonist	core dimer inh	NS3 helicase inh	DAGLB inh	GRK2 inh confirm	FAM quench CP1	others
Cc1ccccc1N1CC(C(=O)N2CCCCCC2)CC1=O (centres undefined)	x	65*	x	-2	x	-1	-2	98
COCCCNCCCOc1ccc(C(C)(C)c2ccccc2)cc1	7	0	1	-2	-47	0	x	x
S=C(NCc1ccco1)Nc1cc(-c2ccccc2)[nH]n1	-6	1	-18	-3	-1	-2	x	x
O=C(/C=C/c1ccoc1)c1ccccc1O	-1	3	-8	-9	-2	0	x	x
CS(=O)(=O)Oc1ccc2c(c1)O/C(=C\C=C\c1ccccc1)C2=O	-11	49*	13	1	2	0	-5	97
O=C(N=Nc1c(O)[nH]c2ccc(Cl)cc12)c1cc(-c2cccs2)nc2ccccc12	-3	0	-3	37	8	4	-7	96
Cc1oc(/C=N/NC(=O)CC2(C)OCCO2)cc1Br	-1	35	-4	-4	3	-1	1	99
O=Cc1c(NCc2ccc(Cl)cc2)c2ccccc2[nH]c1=O	-23	100*	-8	-3	-2	1	4	94
O=C(NC(Cc1ccccc1)C(=O)O)/C(=C/c1cccc([N+](=O)[O-])c1)NC(=O)c1cccc(Br)c1 (centres undefined)	0	1	-9	-5	-4	3	x	x
COc1cc(NC(=O)c2cccc3c2C(=O)N(C2CCCCC2)C3)cc(OC)c1OC	-37	2	9	24	-9	1	x	x
CCn1ccnc1CN(C)Cc1nc(Cc2cccc(C(F)(F)F)c2)no1	4	1	0	1	-7	0	x	x
O=C(O)C(O)Cc1c[nH]c2ccccc12 (centres undefined)	0	67*	-9	-2	-1	-2	2	100
O=C(Nn1cnnc1)c1cc(Br)ccc1Cl	1	53*	-11	2	-4	1	-1	100

Source: PubChem (several laboratories)
